Rows were chosen to be rich in hits. Some 3% of all compounds tested hit in one or more screens of this group.
NPY-Y2 antag: NPY-Y2 (human) receptor antagonism. P49146. NPY-Y2 expressing cells, antagonist mode. inhibition, % at 2.7 µM. actives 0.99% (n = 140,000). AID 793; in the data active means inhibition above about 17%;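 further: 0% = vehicle with agonist challenge and 100% = reference antagonist with challenge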
Target sequence (P49146 whole entry, looked up): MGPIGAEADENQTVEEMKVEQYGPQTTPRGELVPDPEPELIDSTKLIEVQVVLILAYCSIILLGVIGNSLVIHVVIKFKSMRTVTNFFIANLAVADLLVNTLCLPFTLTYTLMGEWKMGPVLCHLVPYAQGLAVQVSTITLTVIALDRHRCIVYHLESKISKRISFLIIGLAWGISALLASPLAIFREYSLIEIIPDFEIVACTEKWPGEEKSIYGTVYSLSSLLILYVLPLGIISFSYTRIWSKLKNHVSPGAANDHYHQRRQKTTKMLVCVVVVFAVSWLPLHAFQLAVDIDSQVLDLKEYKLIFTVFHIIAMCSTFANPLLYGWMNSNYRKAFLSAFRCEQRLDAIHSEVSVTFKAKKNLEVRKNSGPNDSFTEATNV
NPY-Y1 PAM-ag: potentiates or activates human NPY-Y1 receptor | activation, % at 3.6 µM | P25929 | actives 0.37% (n = 220,000) | AID 1304 | NPY-Y1 expressing cells, potentiator/agonist activation; in the data active means activation above about 33%, passing the limit was not always enough;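 further: cells stimulated with NPY at EC10 then isoproterenol at EC100; 0% = low agonist plus stimulus and 100% = saturating agonist plus stimulus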
Target sequence (P25929 whole entry, looked up): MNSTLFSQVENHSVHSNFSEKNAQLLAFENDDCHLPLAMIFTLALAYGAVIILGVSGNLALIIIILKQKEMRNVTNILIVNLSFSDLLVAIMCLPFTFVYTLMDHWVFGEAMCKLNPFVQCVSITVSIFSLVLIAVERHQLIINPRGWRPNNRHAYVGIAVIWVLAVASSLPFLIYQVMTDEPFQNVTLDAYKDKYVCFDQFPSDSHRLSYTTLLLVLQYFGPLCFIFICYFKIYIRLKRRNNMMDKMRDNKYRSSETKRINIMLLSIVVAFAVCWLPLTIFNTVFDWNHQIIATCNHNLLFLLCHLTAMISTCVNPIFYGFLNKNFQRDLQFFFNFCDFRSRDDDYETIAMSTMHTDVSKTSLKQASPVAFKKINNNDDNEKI
NPY-Y1 antag: antagonists of human neuropeptide Y receptor Y1; P25929; HEK293-CNG Y1 cells, membrane potential fluorescence; NPY at EC95, then isoproterenol; inhibition, % at 3.6 µM; actives 1% (n = 200,000); AID 1040;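 active means inhibition above the campaign mean inhibition of all tested compounds plus 3 SD, cut at about 20% in these data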;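 further: 0% = DMSO wells given NPY plus isoproterenol and 100% = isoproterenol alone without NPY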
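Benchmarks – high control isoproterenol alone, low control NPY with isoproterenol · Material – HEK293 Y1/CNG channel cell line · Times – dye 3 h, compound 60 min room temperature, stimulation 45 min · Probe or stimulus – NPY (25 nM), isoproterenol (1 µM), Ro 20-1724 (25 µM) · Evaluation – % inhibition of NPY effect · Signal – fluorescence, membrane potential probe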
NPY-Y2 PAM-ag: human NPY-Y2 potentiation or agonism, primary screen. actives 0.45% (n = 220,000). activation, % at 3.6 µM. AID 1359. cells expressing NPY-Y2, potentiator/agonist read-out; in the data active means activation above about 27%;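 further: cells stimulated with NPY near EC25 plus isoproterenol at EC100; 0% = vehicle plus submaximal agonist and 100% = vehicle plus saturating agonist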
Wee1 degr inh: human Wee1 degradation inhibition, primary screen; P30291; HeLa Luc-Wee1K328M stability, luciferase luminescence; 100% = proteasome inhibitor MG132 effect; reporter increase, % at 5 µM; actives 1.2% (n = 220,000);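 active means activation above the mean of all tested compounds plus 3 SD, set per screening run, cut at about 8.8% in these data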;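 further: cells exposed to compound for 20 h before luminescence read; 0% = DMSO alone and 100% = MG132 at 30 µM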
Hsp70 activator: switches on Hsp70 transcription; HeLa Hsp70 promoter luciferase reporter, luminescence; scaled: vehicle 0, proteasome-inhibitor control 100%; activation, % at 10 µM; actives 0.04% (n = 200,000); AID 1203;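 active means activation above the mean across all tested compounds plus 3 SD, cutoff set per campaign, cut at about 5.5% in these data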;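 further: 100% = MG132 at 30 µM as the positive control and 0% = DMSO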
* = called active by the depositor.

`C#CCn1cc(/C=N/Nc2nc3ccccc3[nH]2)c2ccccc21` gave NPY-Y2 antag -0.6, NPY-Y1 PAM-ag 44.8*, NPY-Y1 antag -7.7, NPY-Y2 PAM-ag 48.6*, Wee1 degr inh 2.7 and Hsp70 activator -0.1.
Screening COc1cccc(Nc2nc3ccccc3nc2NS(=O)(=O)c2cccs2)c1 returned NPY-Y2 antag -1.6, NPY-Y1 PAM-ag 78.0*, NPY-Y1 antag -5.7, NPY-Y2 PAM-ag 42.8*, Wee1 degr inh 0.7 and Hsp70 activator -0.4.
`O=C(NNc1ccccc1)C(CCO)C(=O)NNc1ccccc1` gave NPY-Y1 PAM-ag 2.4, NPY-Y1 antag -0.1, NPY-Y2 PAM-ag 5.2, Wee1 degr inh -1.3 and Hsp70 activator 0.5.
CCOc1ccc(NC(=O)CN2CCN(CC(=O)Nc3cccc(F)c3)CC2)cc1 was read as NPY-Y2 antag 0.6, NPY-Y1 PAM-ag -4.6, NPY-Y1 antag -0.4, NPY-Y2 PAM-ag 5.2, Wee1 degr inh -0.9 and Hsp70 activator -0.2.
Screening CN(C(=O)c1ccc2c(c1)OCO2)C1(C(=O)NC2CCCC2)CCCCC1 returned NPY-Y2 antag 1.5, NPY-Y1 PAM-ag -14.6, NPY-Y1 antag 2.0, NPY-Y2 PAM-ag 4.5, Wee1 degr inh -1.6 and Hsp70 activator -0.2.
For CC(Oc1ccc(Cl)cc1)c1ccnn1S(=O)(=O)c1ccc(Cl)cc1 (stereo not given) the results were NPY-Y2 antag 21.9*, NPY-Y1 PAM-ag -8.7, NPY-Y1 antag 21.0*, NPY-Y2 PAM-ag -20.3, Wee1 degr inh 0.8 and Hsp70 activator -0.3.
For COc1ccccc1CNC(=O)CN(C)S(=O)(=O)c1cccc2cccnc12 the results were NPY-Y1 PAM-ag -10.4, NPY-Y2 PAM-ag 8.9 and Wee1 degr inh -1.1.
`CCOC(=O)c1ccc(NC(=O)Nc2ccc(F)cc2)cc1` gave NPY-Y2 antag 0.7, NPY-Y1 PAM-ag 26.2, NPY-Y1 antag -1.8, NPY-Y2 PAM-ag 10.8, Wee1 degr inh 10.1* and Hsp70 activator 0.1.
Cc1nnc(SCC(=O)NCc2ccc3c(c2)OCO3)s1 was read as NPY-Y2 antag 6.9, NPY-Y1 PAM-ag 1.7, NPY-Y1 antag -2.2, NPY-Y2 PAM-ag -2.4, Wee1 degr inh 9.5* and Hsp70 activator -0.3.
`CNC(=O)CN1C(=O)NC2(CCc3ccccc3C2)C1=O` (stereo not given) gave NPY-Y1 PAM-ag -2.8, NPY-Y1 antag 4.2, NPY-Y2 PAM-ag 1.9, Wee1 degr inh -2.9 and Hsp70 activator -0.1.
For O=[n+]1cc(-c2ccccc2)n([O-])c2c1CCC2 the results were NPY-Y2 antag 2.0, NPY-Y1 PAM-ag 3.6, NPY-Y1 antag -0.5, NPY-Y2 PAM-ag 2.0, Wee1 degr inh 9.7* and Hsp70 activator -0.3.
O=C(c1nn(Cc2ccccc2)c(=O)c2ccccc12)N1CCc2ccccc2C1 was read as NPY-Y2 antag 10.8, NPY-Y1 PAM-ag -14.2, NPY-Y1 antag 9.0, NPY-Y2 PAM-ag -12.8, Wee1 degr inh -1.0 and Hsp70 activator 0.0.
`COc1cc(C=O)ccc1OCCCOc1ccc([N+](=O)[O-])cc1` gave NPY-Y2 antag 4.4, NPY-Y1 PAM-ag -15.8, NPY-Y1 antag 7.3, NPY-Y2 PAM-ag 5.0, Wee1 degr inh 9.9* and Hsp70 activator 0.0.
`CCOc1ccccc1NC(=O)c1ccc(S(=O)(=O)N2CCOCC2)cc1` gave NPY-Y2 antag 2.2, NPY-Y1 PAM-ag 3.1, NPY-Y1 antag 4.1, NPY-Y2 PAM-ag -14.7, Wee1 degr inh 10.6* and Hsp70 activator -0.1.
`CCn1c2ccccc2c2cc(N=C3SC(CC(=O)Nc4ccccc4OC)C(=O)N3C)ccc21` (stereo not given) gave NPY-Y2 antag 0.1, NPY-Y1 PAM-ag 1.1, NPY-Y1 antag 1.2, NPY-Y2 PAM-ag -5.1, Wee1 degr inh -0.2 and Hsp70 activator -0.1.
For CCOC(=O)/C(N=Nc1c(C)n(C)n(-c2ccccc2)c1=O)=C(\C)O the results were NPY-Y2 antag 4.0, NPY-Y1 PAM-ag -30.9, NPY-Y1 antag -0.3, NPY-Y2 PAM-ag 9.3, Wee1 degr inh 8.9* and Hsp70 activator -0.2.
Cc1ccsc1C1Nc2ccccc2C(=O)N1O (stereo not given) was read as NPY-Y2 antag -1.6, NPY-Y1 PAM-ag -3.5, NPY-Y1 antag 0.3, NPY-Y2 PAM-ag 6.6, Wee1 degr inh 9.0* and Hsp70 activator 0.0.
COC(=O)c1cc(C#N)c(N2CC(C)OC(C)C2)nc1C (stereo not given) was read as NPY-Y1 PAM-ag -8.4, NPY-Y1 antag 3.7, NPY-Y2 PAM-ag -14.4, Wee1 degr inh -0.3 and Hsp70 activator -0.3.
For O=C(Cc1cccs1)N(Cc1cccs1)C1(C(=O)NC2CCCC2)CCCCC1 the results were NPY-Y2 antag 50.2*, NPY-Y1 PAM-ag -15.9, NPY-Y1 antag 50.8*, NPY-Y2 PAM-ag -10.7, Wee1 degr inh 0.6 and Hsp70 activator 0.1.
Screening CC1Cc2ccccc2N1C(=S)NC(=O)c1cccc(Br)c1 (stereo not given) returned NPY-Y2 antag 3.0, NPY-Y1 PAM-ag -1.2, NPY-Y1 antag 1.3, NPY-Y2 PAM-ag -4.6, Wee1 degr inh -1.2 and Hsp70 activator -0.4.
`O=C(CCn1c(=O)[nH]c2ccccc2c1=O)N1CCN(c2cccc(C(F)(F)F)c2)CC1` gave NPY-Y2 antag 3.3, NPY-Y1 PAM-ag 10.4, NPY-Y1 antag 4.1, NPY-Y2 PAM-ag -3.2, Wee1 degr inh -1.1 and Hsp70 activator -0.1.
CSCC[C@H](NC(=O)C1CCN(S(=O)(=O)c2ccc(C)cc2)CC1)C(=O)NC1CCS(=O)(=O)C1 (stereo not given in full) was read as NPY-Y2 antag 1.5, NPY-Y1 PAM-ag -8.5, NPY-Y1 antag -3.8, NPY-Y2 PAM-ag 2.1, Wee1 degr inh -2.4 and Hsp70 activator -0.2.
For O=C(CC(=O)c1ccccc1O)c1ccc(F)cc1 the results were NPY-Y2 antag 7.9, NPY-Y1 PAM-ag -2.4, NPY-Y1 antag -1.9, NPY-Y2 PAM-ag -14.3, Wee1 degr inh 0.4 and Hsp70 activator 0.0.
`O=[N+]([O-])c1cccc(/C=C/c2ccccn2)c1` gave NPY-Y1 PAM-ag 12.8, NPY-Y2 PAM-ag -22.0 and Wee1 degr inh 10.0*.
Screening COc1ccc(N2CCN(C(=O)CSc3nnc(-c4cc5ccccc5cc4O)n3C)CC2)cc1 returned NPY-Y2 antag -0.9, NPY-Y1 PAM-ag 85.6*, NPY-Y1 antag -0.4, NPY-Y2 PAM-ag 92.5*, Wee1 degr inh -3.4 and Hsp70 activator -0.7.
Cc1ccc(C(=O)Nc2ccc3c(c2)OCO3)o1 was read as NPY-Y2 antag -1.4, NPY-Y1 PAM-ag 5.8, NPY-Y1 antag -2.7, NPY-Y2 PAM-ag 2.6, Wee1 degr inh -0.3 and Hsp70 activator 1.0.
`Nc1nc(CN2CCCCCC2)nc(Nc2ccccc2)n1` gave NPY-Y2 antag -2.7, NPY-Y1 PAM-ag -12.1, NPY-Y1 antag -0.7, NPY-Y2 PAM-ag -2.3, Wee1 degr inh -1.3 and Hsp70 activator -0.2.
For O=C(c1ccc(CN2CCc3ccccc3C2)cc1)N1CCN(c2ccc(F)cc2)CC1 the results were NPY-Y2 antag 5.0, NPY-Y1 PAM-ag 8.0, NPY-Y1 antag 10.0, NPY-Y2 PAM-ag 11.5, Wee1 degr inh -0.5 and Hsp70 activator -0.1.
`COCC(=O)N1CCN(c2ccc([N+](=O)[O-])cc2)CC1` gave NPY-Y2 antag 4.1, NPY-Y1 PAM-ag 42.2*, NPY-Y1 antag -4.6, NPY-Y2 PAM-ag 18.9, Wee1 degr inh -2.2 and Hsp70 activator -0.4.

Bioassay records as filed in PubChem.
